Reference: ChEMBL document CHEMBL1148746, “Functional characterization of Tet-AMPA [tetrazolyl-2-amino-3-(3-hydroxy-5-methyl- 4-isoxazolyl)propionic acid] analogues at ionotropic glutamate receptors GluR1-GluR4. The molecular basis for the functional selectivity profile of 2-Bn-Tet-AMPA” (J Med Chem, 2007)
pEC50: −log10 of the molar value.

Key:
[1] = molecular target: Glutamate receptor 1 (Rattus norvegicus) (UniProt P19490); test: Agonist activity at GluR1 expressed in HEK293 cells by Fluo-4/Ca2+ assay
Glutamate receptor 1 (Rattus norvegicus), sequence (P19490 whole entry, looked up): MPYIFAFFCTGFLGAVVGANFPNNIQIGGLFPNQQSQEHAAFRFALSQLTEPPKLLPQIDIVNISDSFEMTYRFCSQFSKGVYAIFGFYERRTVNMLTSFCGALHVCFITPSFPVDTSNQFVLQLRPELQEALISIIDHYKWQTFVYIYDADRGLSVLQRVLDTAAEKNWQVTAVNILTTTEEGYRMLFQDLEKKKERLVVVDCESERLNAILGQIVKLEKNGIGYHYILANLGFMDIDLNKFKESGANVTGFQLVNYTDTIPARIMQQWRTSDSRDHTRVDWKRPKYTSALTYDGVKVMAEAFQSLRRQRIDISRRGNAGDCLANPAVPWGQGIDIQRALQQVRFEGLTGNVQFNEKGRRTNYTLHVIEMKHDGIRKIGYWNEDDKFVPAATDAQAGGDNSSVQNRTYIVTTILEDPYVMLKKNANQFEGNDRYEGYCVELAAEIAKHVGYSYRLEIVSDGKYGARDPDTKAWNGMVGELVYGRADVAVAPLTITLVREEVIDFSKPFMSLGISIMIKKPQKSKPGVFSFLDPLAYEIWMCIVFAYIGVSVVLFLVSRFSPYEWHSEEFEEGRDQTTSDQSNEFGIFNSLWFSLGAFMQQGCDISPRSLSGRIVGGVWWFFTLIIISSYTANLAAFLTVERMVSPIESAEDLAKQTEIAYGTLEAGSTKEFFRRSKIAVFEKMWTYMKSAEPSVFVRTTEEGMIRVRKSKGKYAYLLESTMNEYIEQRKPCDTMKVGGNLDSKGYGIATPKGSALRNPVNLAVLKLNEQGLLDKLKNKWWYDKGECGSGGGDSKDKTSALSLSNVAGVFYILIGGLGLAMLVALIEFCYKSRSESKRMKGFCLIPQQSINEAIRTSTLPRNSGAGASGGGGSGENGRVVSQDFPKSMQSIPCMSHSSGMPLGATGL

[2] = molecular target: Glutamate receptor 3 (Rattus norvegicus) (UniProt P19492); test: Agonist activity at GluR3 expressed in HEK293 cells by Fluo-4/Ca2+ assay; conditions: for pEC50: read-out: EC50; for EC50: read-out: Log EC50 (converted)
Glutamate receptor 3 (Rattus norvegicus), sequence (P19492 whole entry, looked up): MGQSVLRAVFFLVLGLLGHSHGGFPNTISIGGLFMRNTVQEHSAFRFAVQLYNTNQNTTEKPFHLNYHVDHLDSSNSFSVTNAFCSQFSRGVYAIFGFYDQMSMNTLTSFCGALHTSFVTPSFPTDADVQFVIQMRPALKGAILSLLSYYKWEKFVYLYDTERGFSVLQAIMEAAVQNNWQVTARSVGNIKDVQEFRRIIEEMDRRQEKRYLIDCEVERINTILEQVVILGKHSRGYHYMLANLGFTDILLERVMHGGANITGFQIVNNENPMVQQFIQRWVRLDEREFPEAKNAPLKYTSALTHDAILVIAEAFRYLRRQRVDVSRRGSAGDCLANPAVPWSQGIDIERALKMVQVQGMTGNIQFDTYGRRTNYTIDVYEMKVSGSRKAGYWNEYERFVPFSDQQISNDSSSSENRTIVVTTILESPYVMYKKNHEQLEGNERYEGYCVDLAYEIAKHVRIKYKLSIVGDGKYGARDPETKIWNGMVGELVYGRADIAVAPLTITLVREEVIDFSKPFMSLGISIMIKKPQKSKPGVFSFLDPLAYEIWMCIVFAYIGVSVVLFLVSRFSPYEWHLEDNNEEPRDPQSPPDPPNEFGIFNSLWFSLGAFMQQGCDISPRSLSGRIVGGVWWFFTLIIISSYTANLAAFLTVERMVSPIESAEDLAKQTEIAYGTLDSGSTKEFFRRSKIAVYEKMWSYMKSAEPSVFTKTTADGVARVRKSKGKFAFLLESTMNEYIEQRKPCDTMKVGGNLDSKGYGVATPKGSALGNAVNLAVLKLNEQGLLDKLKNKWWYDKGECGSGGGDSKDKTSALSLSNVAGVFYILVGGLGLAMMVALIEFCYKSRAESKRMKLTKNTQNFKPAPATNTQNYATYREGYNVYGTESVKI

[3] = molecular target: Glutamate receptor 4 (Rattus norvegicus) (UniProt P19493); test: Agonist activity at GluR4 expressed in HEK293 cells by Fluo-4/Ca2+ assay; conditions: for pEC50: read-out: EC50
Glutamate receptor 4 (Rattus norvegicus), sequence (P19493 whole entry, looked up): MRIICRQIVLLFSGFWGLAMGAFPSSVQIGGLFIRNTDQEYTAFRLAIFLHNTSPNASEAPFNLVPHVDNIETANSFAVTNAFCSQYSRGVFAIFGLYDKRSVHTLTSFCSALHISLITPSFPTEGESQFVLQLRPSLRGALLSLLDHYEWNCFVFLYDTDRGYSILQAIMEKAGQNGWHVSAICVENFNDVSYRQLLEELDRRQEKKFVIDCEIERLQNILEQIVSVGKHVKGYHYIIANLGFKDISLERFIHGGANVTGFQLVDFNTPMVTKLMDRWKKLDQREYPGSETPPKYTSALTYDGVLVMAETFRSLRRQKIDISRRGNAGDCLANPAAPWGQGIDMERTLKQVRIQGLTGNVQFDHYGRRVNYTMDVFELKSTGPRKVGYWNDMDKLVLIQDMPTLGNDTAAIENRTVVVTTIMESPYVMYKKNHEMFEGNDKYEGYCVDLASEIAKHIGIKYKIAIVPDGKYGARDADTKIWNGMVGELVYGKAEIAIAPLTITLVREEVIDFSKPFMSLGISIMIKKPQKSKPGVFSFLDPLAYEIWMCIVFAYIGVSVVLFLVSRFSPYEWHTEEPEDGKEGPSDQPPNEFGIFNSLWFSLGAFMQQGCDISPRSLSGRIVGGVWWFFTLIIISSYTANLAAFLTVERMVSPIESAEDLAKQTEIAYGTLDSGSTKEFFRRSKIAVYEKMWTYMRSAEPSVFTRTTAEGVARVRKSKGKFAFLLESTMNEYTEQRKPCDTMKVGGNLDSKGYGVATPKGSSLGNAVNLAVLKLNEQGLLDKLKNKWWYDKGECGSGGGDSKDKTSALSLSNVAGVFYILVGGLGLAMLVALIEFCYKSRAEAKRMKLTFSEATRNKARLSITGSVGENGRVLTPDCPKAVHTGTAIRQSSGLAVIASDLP

[4] = molecular target: Glutamate receptor 2 (Rattus norvegicus) (UniProt P19491); test: Agonist activity at GluR2Q expressed in HEK293 cells by Fluo-4/Ca2+ assay
Glutamate receptor 2 (Rattus norvegicus), sequence (P19491 whole entry, looked up): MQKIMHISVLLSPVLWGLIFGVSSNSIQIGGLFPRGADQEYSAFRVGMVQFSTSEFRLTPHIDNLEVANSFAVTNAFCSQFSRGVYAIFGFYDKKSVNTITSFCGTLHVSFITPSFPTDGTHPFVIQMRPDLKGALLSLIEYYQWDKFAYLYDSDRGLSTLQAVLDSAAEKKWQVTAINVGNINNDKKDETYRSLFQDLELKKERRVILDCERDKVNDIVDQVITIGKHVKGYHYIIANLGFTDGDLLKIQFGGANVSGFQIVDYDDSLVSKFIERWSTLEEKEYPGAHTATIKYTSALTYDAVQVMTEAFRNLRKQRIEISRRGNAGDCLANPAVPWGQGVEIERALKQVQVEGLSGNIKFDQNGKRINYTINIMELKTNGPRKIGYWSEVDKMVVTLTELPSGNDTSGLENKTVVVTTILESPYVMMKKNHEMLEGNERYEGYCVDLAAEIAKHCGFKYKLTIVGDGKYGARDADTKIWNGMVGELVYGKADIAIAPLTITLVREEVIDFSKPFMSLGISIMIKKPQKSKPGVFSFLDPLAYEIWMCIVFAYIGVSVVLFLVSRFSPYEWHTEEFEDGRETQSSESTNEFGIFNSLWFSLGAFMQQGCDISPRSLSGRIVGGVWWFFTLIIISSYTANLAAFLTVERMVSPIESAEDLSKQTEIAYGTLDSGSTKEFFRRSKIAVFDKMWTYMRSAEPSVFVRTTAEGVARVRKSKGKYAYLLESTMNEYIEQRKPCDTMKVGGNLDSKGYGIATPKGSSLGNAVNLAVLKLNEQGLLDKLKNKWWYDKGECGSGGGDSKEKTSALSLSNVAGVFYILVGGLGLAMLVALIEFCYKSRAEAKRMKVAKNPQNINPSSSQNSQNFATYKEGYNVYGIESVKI

[5] = molecular target: Glutamate receptor 1 (Rattus norvegicus) (UniProt P19490); test: Agonist activity at GluR1 expressed in HEK293 cells relative to S-Glutamate by Fluo-4/Ca2+ assay
[6] = molecular target: Glutamate receptor 3 (Rattus norvegicus) (UniProt P19492); test: Agonist activity at GluR3 expressed in HEK293 cells relative to S-Glutamate by Fluo-4/Ca2+ assay
[7] = molecular target: Glutamate receptor 4 (Rattus norvegicus) (UniProt P19493); test: Agonist activity at GluR4 expressed in HEK293 cells relative to S-Glutamate by Fluo-4/Ca2+ assay
[8] = Agonist activity at GluR1 M686V/I687 mutant expressed in HEK293 cells by Fluo-4/Ca2+ assay; type: functional, cell-based; conditions: Homo sapiens; for pEC50: read-out: EC50
How it was run: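 Rat GluR1i mutants, cDNA sequence-verified, transiently transfected into HEK293 cells and kept 2-3 weeks under 3 mg/mL G-418 selection to make polyclonal cells. Cells were plated 16-24 h ahead, loaded with Fluo-4/AM for 1 h at 37 °C, then held in HBSS with 20 mM HEPES, 10 mM CaCl2, 2.5 mM probenecid and 100 µM CTZ, pH 7.4. Fluorescence (ex 485/em 520 nm) was read up to 60 s after agonist addition.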

[9] = tested on: Glutamate receptor 1 (Homo sapiens), P42261 [D417S,M704V,I705A]; test: Agonist activity at GluR1 D399S/M686V/I687A mutant expressed in Xenopus oocyte cells relative to S-Glutamate; type: functional, cell-based
How it was run: (§1)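 Rat GluR1i mutant or GluR4i cRNA expressed in Xenopus oocytes, recorded by two-electrode voltage clamp 2-3 days after injection. Low-Ca2+ Ringer's (115 mM NaCl, 0.1 mM CaCl2, pH 7.5) was used, with 30 s pretreatment and continuous application of 100 µM CTZ. Peak currents were normalized to 1000 µM glutamate + 100 µM CTZ and fitted to the Hill equation; n = 3.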

[10] = molecular target: Glutamate receptor 4 (Homo sapiens) (UniProt P48058); test: Agonist activity at GluR4 expressed in Xenopus oocyte cells relative to S-Glutamate; type: functional, cell-based
Glutamate receptor 4 (Homo sapiens), sequence (P48058 whole entry): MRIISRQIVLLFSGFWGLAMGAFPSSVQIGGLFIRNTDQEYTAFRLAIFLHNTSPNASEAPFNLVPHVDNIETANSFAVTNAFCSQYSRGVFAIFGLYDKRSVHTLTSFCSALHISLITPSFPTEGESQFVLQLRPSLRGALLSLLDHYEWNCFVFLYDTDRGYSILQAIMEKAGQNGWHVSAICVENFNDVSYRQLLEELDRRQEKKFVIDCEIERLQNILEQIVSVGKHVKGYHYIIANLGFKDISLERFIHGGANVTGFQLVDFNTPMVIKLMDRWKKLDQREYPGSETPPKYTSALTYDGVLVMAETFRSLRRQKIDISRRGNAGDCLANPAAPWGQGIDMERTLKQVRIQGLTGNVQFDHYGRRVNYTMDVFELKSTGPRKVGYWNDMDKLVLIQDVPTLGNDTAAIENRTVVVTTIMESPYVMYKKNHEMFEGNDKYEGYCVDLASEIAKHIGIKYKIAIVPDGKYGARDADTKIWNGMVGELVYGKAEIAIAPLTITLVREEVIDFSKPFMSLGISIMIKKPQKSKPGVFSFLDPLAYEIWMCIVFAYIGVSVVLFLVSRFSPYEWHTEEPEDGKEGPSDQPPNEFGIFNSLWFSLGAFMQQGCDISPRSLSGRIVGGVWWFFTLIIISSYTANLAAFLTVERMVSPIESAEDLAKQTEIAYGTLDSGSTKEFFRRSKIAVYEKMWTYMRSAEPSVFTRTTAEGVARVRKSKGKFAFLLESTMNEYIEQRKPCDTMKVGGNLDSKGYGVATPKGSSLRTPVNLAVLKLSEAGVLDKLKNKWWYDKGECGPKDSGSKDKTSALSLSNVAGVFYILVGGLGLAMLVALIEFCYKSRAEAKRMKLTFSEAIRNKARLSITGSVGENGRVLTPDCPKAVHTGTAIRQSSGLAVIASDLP
How it was run: as §1

pEC50 [1] | pEC50 [2] | EC50 [2] | pEC50 [3] | pEC50 [4] | RUmax [5] | RUmax [6] | RUmax [7] | pEC50 [8] | EC50 ([8]; read-out: Log EC50 (converted)) | EC50 ([3]; read-out: Log EC50 (converted)) | RUmax [9] | RUmax [10] | SMILES
4.38 | 4.74 | 15.8 µM | 5.40 | 4.28 | – | – | – | – | – | – | – | – | CCn1nnc(-c2o[nH]c(=O)c2CC(N)C(=O)O)n1 (racemic)
– | – | – | – | – | 83% | 95% | 94% | – | – | – | – | – | CCn1nnc(-c2onc(O)c2CC(N)C(=O)O)n1 (racemic)
< 2.52 | < 2.52 | – | 2.52 | < 2.52 | – | 22% | 79% | – | – | – | – | – | Cn1nnnc1-c1onc(O)c1CC(N)C(=O)O (racemic)
– | – | – | – | – | – | – | – | 4.12 | 79.4 µM | – | – | – | N[C@@H](CCC(=O)O)C(=O)O [GLUTAMIC ACID]
3.32 | 3.35 | 398 µM | 4.10 | 3.08 | 82% | 85% | 97% | – | – | 63.1 µM | – | – | CCCn1nnc(-c2onc(O)c2CC(N)C(=O)O)n1 (racemic)
3.26 | 3.15 | – | 3.80 | 3.00 | 73% | 73% | 83% | – | – | – | – | – | CC(C)n1nnc(-c2onc(O)c2CC(N)C(=O)O)n1 (racemic)
– | – | – | – | – | – | – | – | 3.30 | – | – | 60% | 63% | NC(Cc1c(O)noc1-c1nnn(Cc2ccccc2)n1)C(=O)O (racemic)
